High-throughput results as filed in PubChem.
ALR inh – human ALR oxidase inhibition via reduced H2O2. purified ALR, DTT oxidation, H2O2 HRP-luminol luminescence. inhibition, % (concentration not given with the values). 290,000 tested, 3.8% active. AID 485317;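 active means mean replicate inhibition above about 79%, with every replicate also reaching it, limit read from the data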
Target sequence (P55789 whole entry, looked up): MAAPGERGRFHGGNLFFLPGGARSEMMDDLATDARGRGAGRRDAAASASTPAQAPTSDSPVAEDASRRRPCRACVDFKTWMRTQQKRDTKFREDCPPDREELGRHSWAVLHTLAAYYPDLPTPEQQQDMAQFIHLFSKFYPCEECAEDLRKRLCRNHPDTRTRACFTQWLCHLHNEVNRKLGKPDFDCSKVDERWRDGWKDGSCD
NALP1 yeast inh – NALP1 inhibition; S. cerevisiae NALP1/ASC/caspase-1 growth, X-gal OD620, 72 h; inhibition, % at 10 µM; 280,000 tested, 0.61% active; AID 2071; in the data active means inhibition mostly above about 24%, no sharp cut-off; inactive means mostly below about 32%
NALP3 yeast inh – NALP3 inhibition in yeast; 330,000 tested, 0.39% active; AID 2825; Yeast reconstituted NLRP3/ASC/caspase-1, beta-gal luminescence, 24 h; inhibition, % at 10 µM;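 active means inhibition of 50% or more; inactive means inhibition below 50%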;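 further: plate controls were induced DMSO wells for no effect and uninduced yeast grown without galactose for full effect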
UCH37 DUB inh – inhibitors of human deubiquitinating enzyme UCH37; inhibition, % (no concentration beside the values); Q9Y5K5; purified proteasome/UCH37, Ub-AMC cleavage fluorescence; 330,000 tested, 0.33% active; AID 588478;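 active means mean inhibition over replicate wells above about 20%, limit read from the data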;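 further: 0% = compound-free wells with enzyme and 100% = wells lacking proteasome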
Target sequence (Q9Y5K5 whole entry, looked up): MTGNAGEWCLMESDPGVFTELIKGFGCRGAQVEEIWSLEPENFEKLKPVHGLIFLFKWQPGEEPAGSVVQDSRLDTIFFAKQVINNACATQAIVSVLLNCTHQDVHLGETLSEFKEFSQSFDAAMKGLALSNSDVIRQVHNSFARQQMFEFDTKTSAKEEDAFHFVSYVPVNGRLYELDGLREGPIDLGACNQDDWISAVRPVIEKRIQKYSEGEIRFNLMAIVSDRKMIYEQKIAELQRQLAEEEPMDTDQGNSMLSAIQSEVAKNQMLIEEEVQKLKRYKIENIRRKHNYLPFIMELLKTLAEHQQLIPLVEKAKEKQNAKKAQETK
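assay system = human UCH37 enzyme supplied as purified proteasome complex | amount = proteasome at 0.15 nM in the dispensed enzyme solution | schedule = 30 min compound-proteasome preincubation then 25 min substrate reaction, room temperature | measured by = fluorescence, ex 355 nm, em 460 nm | benchmarks = no-proteasome wells (full inhibition) and compound-free wells (no inhibition)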
Calb FLC – affects C. albicans growth with fluconazole. C. albicans CaCi-2 (fluconazole-resistant clinical isolate) + fluconazole, Alamar Blue growth, 48 h. growth inhibition, % (test concentration not listed). 300,000 tested, 0.57% active. AID 1979;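 active means growth inhibition above about 58% in most replicates, limit read from the data, passing the limit was not always enough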;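 further: all wells also contain fluconazole at 8 µg/ml as a sub-toxic cotreatment; 0% = median of DMSO wells and 100% = median of geldanamycin control wells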
ATG4B inhibitor – inhibitors of human ATG4B cysteine protease; 340,000 tested, 0.51% active; ATG4B cleavage of LC3-PLA2, NBD-HPC fluorescence, 1 h; Q9Y4P1; inhibition, % at 8.33 µM; in the data active means inhibition above about 40%
Numbers without * were called inactive. Rows were chosen to be rich in hits. Some 4.8% of all compounds tested hit in one or more screens of this group.

`O=C(CCC(=O)N1CCOc2ccccc21)N1CCOCC1` gave ALR inh -9.9, NALP1 yeast inh 21.6, NALP3 yeast inh 4.8, UCH37 DUB inh 6.1, Calb FLC -6.5 and ATG4B inhibitor -1.8.
COc1ccccc1NCCC(=O)OCC(=O)NCc1ccco1 was read as ALR inh 98.7*, NALP1 yeast inh 21.1, NALP3 yeast inh 1.5, UCH37 DUB inh -0.7, Calb FLC 2.5 and ATG4B inhibitor -5.6.
For C[C@](N)(Cc1ccc(O)c(O)c1)C(=O)O the results were NALP1 yeast inh 21.4, UCH37 DUB inh 4.0 and ATG4B inhibitor -8.7.
Screening Brc1ccc(-c2ccc(C=NNc3nc4ccccc4[nH]3)o2)cc1 returned UCH37 DUB inh -125.3.
CC(C)CC(=O)NC(=S)NNC(=O)c1ccc(NC(=O)C2CCCCC2)cc1 was read as ALR inh 21.6, NALP1 yeast inh -2.4, NALP3 yeast inh 17.0, UCH37 DUB inh -53.6, Calb FLC 75.5* and ATG4B inhibitor -14.4.
For C[C@@H](C(=O)Nc1ccc(SC(F)F)cc1)N1C(=O)C2CCCCC2C1=O (some centres not stated) the results were ALR inh 90.3*, NALP3 yeast inh 10.4, UCH37 DUB inh 2.2 and ATG4B inhibitor -12.8.
`CC(=O)OCC12COC3c4ccccc4OC(C)(CC1C)C3C2C` (configuration not stated) gave ALR inh -8.7, NALP1 yeast inh -27.9, NALP3 yeast inh 5.8, UCH37 DUB inh 1.3, Calb FLC 106.1* and ATG4B inhibitor 0.9.
Screening Cc1cccc(NC(=O)NNC(=O)c2cc3ccccc3cc2O)c1C returned ALR inh -8.8, NALP1 yeast inh 12.5, NALP3 yeast inh 7.9, Calb FLC 65.2* and ATG4B inhibitor 20.0.
Screening FC(F)(F)c1ccccc1NC(=S)NN=C1CCCCCC1 returned ALR inh -12.8, NALP1 yeast inh -1.2, NALP3 yeast inh 37.7, UCH37 DUB inh 1.7, Calb FLC 94.6* and ATG4B inhibitor 16.1.
Screening CC(OC(=O)CCN=C1NS(=O)(=O)c2ccccc21)C(=O)Nc1ccc(N(C)C)cc1 (configuration not stated) returned ALR inh 99.4*, NALP3 yeast inh 12.1 and ATG4B inhibitor -3.0.
For Cc1noc(C)c1CSCC(=O)Nc1nc2ccc(S(C)(=O)=O)cc2s1 the results were ALR inh 97.4*, NALP3 yeast inh 19.3, UCH37 DUB inh 3.1, Calb FLC 0.0 and ATG4B inhibitor -0.8.
CC(=NNS(=O)(=O)c1ccc(Cl)c([N+](=O)[O-])c1)c1ccc(C)o1 was read as UCH37 DUB inh 8.1.
`Cc1ccc(C)c(SCC(=O)N(C)CC(=O)Nc2ccc(N3CCOCC3)cc2)c1` gave ALR inh 98.3*, NALP3 yeast inh 8.9, UCH37 DUB inh 3.9 and ATG4B inhibitor -4.2.
`c1ccc(CN2CCC(=NNc3nc4ccccc4[nH]3)CC2)cc1` gave ALR inh 99.1*, NALP1 yeast inh -1.2, NALP3 yeast inh 8.4, UCH37 DUB inh 0.5, Calb FLC inconclusive and ATG4B inhibitor 11.3.
For COc1ccc(C2C3=C(CCCC3=O)Nc3nc(-c4cc(OC)c(OC)c(OC)c4)nn32)cc1OC (configuration not stated) the results were ALR inh -2.7, NALP1 yeast inh 36.0, NALP3 yeast inh -15.6, UCH37 DUB inh -2.7, Calb FLC 11.7 and ATG4B inhibitor -0.4.
Cc1cc(NCCCn2ccnc2)n2nc(-c3ccc(Cl)cc3)cc2n1 was read as ALR inh 97.2*, NALP1 yeast inh 3.0, NALP3 yeast inh 11.7, UCH37 DUB inh 1.9, Calb FLC 37.0 and ATG4B inhibitor -14.6.
Cc1ccccc1N/C(SCc1ccc(Cl)cc1)=C(/C#N)C(=O)NCc1ccco1 was read as ALR inh 52.7, NALP1 yeast inh 1.1, NALP3 yeast inh 3.4, UCH37 DUB inh 3.6, Calb FLC inconclusive and ATG4B inhibitor 3.6.
`Cc1nnc(NC(=O)CSc2ncnc3c2cnn3-c2ccccc2C)s1` gave ALR inh -4.5, NALP1 yeast inh -26.3, NALP3 yeast inh 0.7, UCH37 DUB inh 3.4, Calb FLC 84.6* and ATG4B inhibitor 2.1.
Screening O=C1CC(N2CCN(c3ccc(Cl)cc3)CC2)C(=O)N1c1ccc(F)cc1 (configuration not stated) returned ALR inh 23.7, NALP1 yeast inh -10.1, NALP3 yeast inh 24.4, UCH37 DUB inh 1.9, Calb FLC 7.6 and ATG4B inhibitor -6.3.
For CN1C(=O)SC(Nc2cccc3ccccc23)C1=O (configuration not stated) the results were ALR inh 90.1*, NALP1 yeast inh 6.5, NALP3 yeast inh 22.3, UCH37 DUB inh -4.0, Calb FLC 3.4 and ATG4B inhibitor -11.9.
Cc1ccc(-c2ccc(/C=N/NC(N)=S)o2)cc1 was read as ALR inh -6.4, NALP1 yeast inh -6.6, NALP3 yeast inh 37.0, Calb FLC -2.9 and ATG4B inhibitor -12.9.
Screening CC1CCC(C(C)C)C(OCC(O)C[N+]2(C)CCCCC2)C1 (configuration not stated) returned ALR inh 99.3*, NALP1 yeast inh -2.0, NALP3 yeast inh 7.4, UCH37 DUB inh 2.9, Calb FLC -28.3 and ATG4B inhibitor -5.5.
`C/C(=N\O)c1ccc2c3c([nH]c2c1)CCCC3` gave ALR inh 97.4*, NALP1 yeast inh 23.8, NALP3 yeast inh 22.2, Calb FLC 15.0 and ATG4B inhibitor 3.2.
For O=C(CNC(=O)c1ccccc1F)OCc1csc(-c2ccccc2)n1 the results were ALR inh 98.6*, NALP1 yeast inh -2.3, NALP3 yeast inh 14.7, UCH37 DUB inh -1.1, Calb FLC -2.8 and ATG4B inhibitor 5.6.
Screening O=C(NN=Cc1sc(=O)n(-c2ccccc2)c1Cl)c1ccncc1 returned UCH37 DUB inh 7.2.
`Cn1c(CSCc2ccc(Cl)cc2)n[nH]c1=S` gave ALR inh 94.4*, NALP1 yeast inh 8.8, NALP3 yeast inh 25.4, UCH37 DUB inh 5.0, Calb FLC 17.5 and ATG4B inhibitor -0.6.
Screening CCOC(=O)c1sc(=S)n(-c2ccccc2Cl)c1C returned NALP1 yeast inh 7.0, NALP3 yeast inh 43.6, UCH37 DUB inh 4.6, Calb FLC 24.9 and ATG4B inhibitor 7.9.
`COc1ccc(-c2csc(N(CCCN(C)C)C(=O)c3ccc(F)cc3)n2)cc1` gave ALR inh 86.6*, NALP1 yeast inh 18.0, NALP3 yeast inh -3.0, UCH37 DUB inh 1.3, Calb FLC -23.5 and ATG4B inhibitor -4.2.
Screening CC(=O)c1cccc(CN2CCC(n3nccc3NC(=O)CCOc3ccccc3)CC2)c1 returned ALR inh -1.1, NALP1 yeast inh 31.3*, NALP3 yeast inh 17.8, UCH37 DUB inh 2.4, Calb FLC -9.7 and ATG4B inhibitor 6.0.
